Screens: PubChem, Broad Institute
T cruzi growth-1 – T. cruzi intracellular proliferation inhibitors, primary screen, cell-based, beta-gal Tulahuen parasites, NIH3T3 host, luminescence; actives 5.9% (n = 77,000); T. cruzi beta-gal in NIH3T3, GalScreen luminescence, 90 h; inhibition, % at 8.34 µM;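 active = mean inhibition above about 93%, with at least 55% of replicates each passing it, limit read from the data, passing the limit was not always enough; inconclusive = only one of those two conditions holds; inactive = neither condition holds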
KDM4C inh – inhibitors of GASC-1 (KDM4C) histone demethylase, primary screen, biochemical, single concentration HTS | Lysine-specific demethylase 4C (Homo sapiens), Q9H3R0 | GST-KDM4C 2-372, H3K9me3 peptide, LANCE TR-FRET | inhibition, % at 12.5 µM | actives 0.15% (n = 96,000);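 active = mean replicate inhibition above about 25%, with at least 55% of replicates also reaching it, limit read from the data, passing the limit was not always enough; inconclusive = only one of those two conditions met; inactive = neither condition met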
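material = GST-tagged GASC-1 (JMJD2C) catalytic fragment, aa 2-372 | amount = enzyme final amount 10 nM | medium = HEPES buffer, pH 7.5, plus ascorbate | also added = H3K9me3 peptide substrate, Fe(II), 2-oxoglutarate | dosing = single dose | times = 30 min demethylation and 1 h detection at room temperature | detection = LANCE TR-FRET | read-out basis = Fall in 671/618 emission ratio as inhibition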
IDH1 R132H inh – inhibitors of IDH1 R132H reductase, primary screen, biochemical, plate reader, single point. Isocitrate dehydrogenase [NADP] cytoplasmic (Homo sapiens), O75874. diaphorase/resazurin fluorescence, 60 min. inhibition, % at 10 µM. actives 0.18% (n = 70,000). AID 624101, 2012; in the data active = inhibition above about 34%; inconclusive = no clear call, values can overlap the other calls; inactive = below about 11%;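 note: 0% = DMSO and 100% = no enzyme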
Target sequence (O75874 whole entry R132H): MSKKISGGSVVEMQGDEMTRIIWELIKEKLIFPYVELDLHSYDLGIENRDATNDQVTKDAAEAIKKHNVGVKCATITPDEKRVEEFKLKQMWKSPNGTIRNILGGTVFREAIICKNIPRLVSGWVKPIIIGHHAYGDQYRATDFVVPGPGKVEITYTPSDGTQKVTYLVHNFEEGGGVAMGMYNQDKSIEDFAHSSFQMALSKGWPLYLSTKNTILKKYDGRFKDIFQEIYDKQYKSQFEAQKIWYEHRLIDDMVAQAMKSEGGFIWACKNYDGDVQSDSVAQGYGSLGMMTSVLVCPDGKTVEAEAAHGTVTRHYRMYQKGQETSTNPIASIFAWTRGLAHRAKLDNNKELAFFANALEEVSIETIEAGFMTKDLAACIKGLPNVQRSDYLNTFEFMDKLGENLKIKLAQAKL
T cruzi growth-2 – T. cruzi intracellular proliferation inhibitors, confirmation, cell-based, NIH3T3 host, beta-gal parasite, luminescence, cherry-pick. shares compounds with T cruzi growth-1. actives 72% (n = 5,600). T. cruzi beta-gal in NIH3T3, GalScreen luminescence, 90 h. AID 651739, 2012. inhibition, % at 8.35 µM;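 active = mean replicate inhibition above about 95% and at least 55% of replicates individually reaching it, limit read from the data; inconclusive = only one of the two criteria is met; inactive = neither criterion is met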
T cruzi growth-3 – inhibitors of intracellular T. cruzi replication, confirmation, NIH3T3 host cells, beta-gal parasites, cherry-pick, set 2. inhibition, % at 2.09 µM. AID 651740, 2012. actives 21% (n = 5,600). T. cruzi beta-gal in NIH3T3, GalScreen luminescence, 90 h. shares compounds with T cruzi growth-1;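 active = mean inhibition above about 95%, with at least 55% of replicates also reaching it, limit read from the data; inconclusive = meets just one of the two conditions; inactive = meets neither condition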;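 note: plate controls were neutral control median for no effect and positive control median for full effect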
3T3 cytotox – cytotoxicity in mouse NIH/3T3 fibroblasts, confirmation, cytotoxicity control for T. cruzi proliferation inhibitor project, cell-based, cherry-pick, single point. shares compounds with T cruzi growth-1. NIH/3T3 viability, CellTiter-Glo ATP luminescence, 90 h. cytotoxicity (signal decrease), % at 8.35 µM. actives 14% (n = 5,600). AID 651742, 2012;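 active = mean signal decrease across replicates above about 35% based on untreated-well scatter, with enough replicates individually passing, limit read from the data; inconclusive = no rule stated though some were filed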;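 note: 0% = median of neutral control wells and 100% = median of positive control wells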
NIH3T3 tox 2 – NIH/3T3 fibroblast cytotoxicity, confirmation, cytotoxicity control, cell-based, cherry-pick, single point, set 2 | inhibition, % at 24.9 µM | AID 651744, 2012 | NIH/3T3 viability, CellTiter-Glo ATP luminescence, 90 h | actives 56% (n = 5,600) | shares compounds with T cruzi growth-1;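 active = mean loss of cell viability signal at or above a set limit, and enough replicates individually reaching it; inconclusive = meets only the mean limit or only the replicate share; inactive = meets neither condition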;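 note: 0% = median of neutral control wells and 100% = median of positive control wells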
The depositor's hits bear a star. This is one part of a sample in which hits are shown more often than they occur.

How did Cc1nnc(SCC(=O)Nc2ccccc2C(F)(F)F)n1-c1ccc(Cl)cc1 do in these assays?
IDH1 R132H inh: 0

Results for O=C(NCc1nc2ccccc2[nH]1)c1ccccc1 ?
IDH1 R132H inh: 1

What do the screens show for `CC(C)CC#Cc1ccc2c(c1)O[C@@H](CN(C)C(=O)Cc1ccncc1)[C@H](C)CN([C@@H](C)CO)S2(=O)=O`?
T cruzi growth-1: 100*; KDM4C inh: 3; IDH1 R132H inh: 13; T cruzi growth-2: 99*; T cruzi growth-3: 25; 3T3 cytotox: 15; NIH3T3 tox 2: 23

What do the screens show for `COCC#Cc1ccc([C@H]2[C@@H](CO)N3CCCCN(S(=O)(=O)c4ccccc4C)C[C@@H]23)cc1`?
T cruzi growth-1: 86; KDM4C inh: -2

What do the screens show for `O=C(Cn1cc(Br)c([N+](=O)[O-])n1)Nc1ccccc1F`?
IDH1 R132H inh: 0

How did C/C=C/c1ccc([C@@H]2[C@@H](CO)N(Cc3ccccn3)[C@H]2CNC(C)=O)cc1 do in these assays?
T cruzi growth-1: 79; KDM4C inh: 3

What do the screens show for `COc1cccc(S(=O)(=O)N(C)C[C@@H]2Oc3ncc(/C=C/c4ccccc4)cc3C(=O)N([C@H](C)CO)C[C@@H]2C)c1`?
T cruzi growth-1: 106*; KDM4C inh: -1; IDH1 R132H inh: 0; T cruzi growth-2: 105*; T cruzi growth-3: 73; 3T3 cytotox: inconclusive; NIH3T3 tox 2: 77*

Results for O=C(c1ccccn1)N1CC[C@@H]2[C@H]1c1cc(-c3ccc(F)cc3)ccc1N[C@@H]2CO ?
T cruzi growth-1: 105*; KDM4C inh: -2; T cruzi growth-2: 107*; T cruzi growth-3: 63; 3T3 cytotox: 15; NIH3T3 tox 2: 30*

Results for CN(C)CC(=O)N1CCCCN2[C@H](C1)[C@H](c1ccc(/C=C/c3ccccc3)cc1)[C@@H]2CO ?
T cruzi growth-1: 75; KDM4C inh: -1

How did Cc1ccnc(SCC(=O)Nc2sc3c(c2C(=O)Nc2ccccc2)CCCC3)n1 do in these assays?
IDH1 R132H inh: 1

Results for COc1cccc(-c2ccc3c(c2)[C@@H]2[C@@H](CCN2C(=O)CC2CC2)[C@H](CO)N3C)c1 ?
T cruzi growth-1: 5; KDM4C inh: 2

Results for CC(C)CC#Cc1ccc2c(c1)O[C@H](CN(C)C(=O)Nc1ccccc1F)[C@@H](C)CN([C@H](C)CO)S2(=O)=O ?
T cruzi growth-1: 92*; KDM4C inh: 2; IDH1 R132H inh: 0; T cruzi growth-2: 107*; T cruzi growth-3: 39; 3T3 cytotox: 11; NIH3T3 tox 2: 68*

What do the screens show for `CC1CCC2(CC1)Oc1ccccc1C1CC(c3ccco3)=NN12` (stereo not given)?
IDH1 R132H inh: 5

What do the screens show for `O=C(CSc1nnc(-c2ccccc2[N+](=O)[O-])o1)c1cccs1`?
IDH1 R132H inh: -1

Results for O=C(c1ccncc1)N1CC[C@@H]2[C@@H](CO)Nc3ccc(-c4ccccc4)cc3[C@@H]21 ?
T cruzi growth-1: 69; KDM4C inh: -1
